Experimental data gathered from unrelated publications.
Protocols differ between the studies behind these lines.

`C=CC(=O)NC1CCN(c2ncc3ncnc(Nc4ccc(Oc5ccc6c(c5)ncn6C)c(C)c4)c3n2)CC1` gave an EC50 of 1.15 µM (Hs766T; cell growth or viability).
With `C=CC(=O)c1cccnc1Nc1cc(C(F)(F)F)ccc1OCc1ccccc1` the GI50 was 12.8 µM (NCI-H226; cell growth or viability, CCK-8; 72 h).
`CC(C)c1ccccc1[C@@H]1CCCN1C1CC2(CCN(c3ccc(C(=O)NS(=O)(=O)c4ccc(NC[C@H]5CC[C@](C)(O)CC5)c([N+](=O)[O-])c4)c(Oc4cnc5[nH]ccc5c4)c3)CC2)C1` gave an IC50 of 0.013 µM (MINO; cell growth or viability, ATP luminescence; 48 h).
For `O=C(O)c1ccc2c(c1)nc(Nc1cccc(Cl)c1)c1ccncc12`, the IC50 was 14.2 µM (NCI-H226; cell growth or viability, resazurin; 48 h).
With `C=C(F)C(=O)N1CCN(c2nc(OC[C@@H]3CCCN3C)nc3c2CCN(c2cccc4cccc(Cl)c24)C3)C[C@@H]1CC#N` the IC50 was 0.0409 µM (Calu-1; cell growth or viability, ATP luminescence; 3D culture).
`CN(C)C(=O)c1cc2cnc(Nc3ccc(N4CCNCC4)cn3)nc2n1C1CCCC1` has an IC50 of 1.67 µM (human Neutrophil; reactive oxygen species, inhibitor).
The GI50 of `O=C(O)c1cccnc1Nc1cccc(C(F)(F)F)c1` is reported as > 40 µM (NCI-H226; cell growth or viability, CCK-8; 72 h).
For `CC1(C)CCC(CN2CCN(c3ccc(C(=O)NS(=O)(=O)c4ccc(NCC5CCOCC5)c([N+](=O)[O-])c4)c(Oc4cnc5[nH]ccc5c4)c3)CC2)=C(c2ccc(Cl)cc2)C1`, the IC50 was 5.38 µM (SU-DHL-8; cell growth or viability, ATP luminescence; 48 h).
`C=CC(=O)N1CCN(c2nc(=O)n(-c3c(C)ccnc3C(C)C)c3nc(-c4c(O)cccc4F)c(F)cc23)[C@@H](C)C1` has an IC50 of 0.00775 µM (Calu-1; cell growth or viability, ATP luminescence).
